Broadly, the GI50 is the concentration giving 50% growth inhibition. Read a high GI50 as less potent growth inhibition. For orientation: MIC means the lowest concentration that inhibits growth of the organism. Usually IC50 stands for the concentration needed to halve the response being measured.

Converted amounts (≈) assume the structure as drawn. The source made the active and inactive calls. The calls are words filed in the database; no cut-off is given here.

From ChEMBL document CHEMBL1135463 (J Med Chem, 2002) come the findings set out here.

The subject of experiment [1] is P388. Nature of the experiment: In vitro inhibition of P388 (murine leukemia) cell proliferation. The experiment is classed as functional. Conditions: Mus musculus, read-out: ED50 (the source's name).
In experiment [2] the test system is DU-145. Nature of the experiment: In vitro growth inhibition of DU-145 (human prostate carcinoma) cell line. In kind it is functional.
Experiment [3] deals with KM-20L2. Nature of the experiment: In vitro growth inhibition of KM20L2 cell line. In kind it is functional. To be noted: Homo sapiens.
For experiment [4], the system named is MCF7. Nature of the experiment: Cell growth inhibition of breast MCF-7 cells, expressed as 50% reduction in the net protein increase. The experiment is classed as functional. Conditions: Homo sapiens.
A short description of experiment [5]: In vitro growth inhibition of NCI-H460 (human non-small cell lung carcinoma) cell line. In kind it is functional.
Experiment [6] relates to SF-268 (Homo sapiens). Nature of the experiment: The concentration causing 50% reduction in the net protein increase (cell growth inhibition, GI50) against central nervous system (CNS) SF-268 cells.
Experiment [7] deals with BXPC-3. Nature of the experiment: In vitro growth inhibition of BXPC-3 (human pancreatic adenocarcinoma) cell line. The experiment is classed as functional.
Experiment [8] relates to Streptococcus pneumoniae. Nature of the experiment: The minimum inhibitory concentration (MIC) that inhibits all visible growth of the Streptococcus pneumoniae (bacteria); MIC may range from (32 - 64). The experiment is classed as functional. The essentials:
(§1)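 Broth microdilution following NCCLS reference methods (M7-A4 for aerobic bacteria, the yeast broth dilution standard for fungi). MIC is the lowest compound concentration giving optically clear wells, with no visible growth of the test organism.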

The subject of experiment [9] is Staphylococcus aureus. Nature of the experiment: The minimum inhibitory concentration (MIC) that inhibits all visible growth of the Staphylococcus aureus (bacteria) at 64 ug/mL; NI is no inhibition. In kind it is functional, organism-based. In outline: as §1
Experiment [10] has as its system Stenotrophomonas maltophilia. Nature of the experiment: The minimum inhibitory concentration (MIC) that inhibits all visible growth of the Stenotrophomonas maltophilia (bacteria) at 64 ug/mL; NI is no inhibition. In kind it is functional, organism-based. The essentials:
as §1

Experiment [11] has as its system Escherichia coli. Nature of the experiment: The minimum inhibitory concentration (MIC) that inhibits all visible growth of the Escherichia coli (bacteria) at 64 ug/mL; NI is no inhibition. In kind it is functional, organism-based. In outline:
as §1

In experiment [12] the test system is Enterococcus faecalis. Nature of the experiment: The minimum inhibitory concentration (MIC) that inhibits all visible growth of the Enterococcus faecalis (bacteria) at 64 ug/mL; NI is no inhibition. The experiment is classed as functional, organism-based. In outline:
as §1

Experiment [13] concerns Neisseria gonorrhoeae. Nature of the experiment: The minimum inhibitory concentration (MIC) that inhibits all visible growth of the Neisseria gonorrhoeae (bacteria); value may range from (16 -32). In kind it is functional. The essentials:
as §1

Experiment [14] has as its system Enterobacter cloacae. Nature of the experiment: The minimum inhibitory concentration (MIC) that inhibits all visible growth of the Enterobacter cloacae (bacteria) at 64 ug/mL; NI is no inhibition. The experiment is classed as functional, organism-based. In outline: as §1
Experiment [15] concerns SF-268. Nature of the experiment: In vitro growth inhibition of central nervous system SF-268 cell line. In kind it is functional. To be noted: Homo sapiens.
Experiment [16] has as its system Micrococcus luteus. Nature of the experiment: the minimum inhibitory concentration (MIC) that inhibits all visible growth of the Micrococcus luteus (bacteria) at 64 ug/mL; NI is no inhibition. In kind it is functional, organism-based. In outline: as §1
Experiment [17] relates to Candida albicans. Nature of the experiment: The minimum inhibitory concentration (MIC) that inhibits all visible growth of the Candida albicans (fungus) at 64 ug/mL; NI is no inhibition. The experiment is classed as functional, organism-based. The essentials: as §1
Experiment [18] relates to Cryptococcus neoformans. Nature of the experiment: Minimum inhibitory concentration (MIC) that inhibits all visible growth of the Cryptococcus neoformans (fungus). In kind it is functional. The essentials:
as §1

Experiment [19] deals with Enterococcus faecalis. Nature of the experiment: the minimum inhibitory concentration (MIC) that inhibits all visible growth of the Enterococcus faecalis (bacteria) at 64 ug/mL; NI is no inhibition. In kind it is functional, organism-based. In outline: as §1
Experiment [20] deals with Neisseria gonorrhoeae. Nature of the experiment: The minimum inhibitory concentration (MIC) that inhibits all visible growth of the Neisseria gonorrhoeae (bacteria); value may ranges from (32 - 64). In kind it is functional. The essentials:
as §1

The test system of experiment [21] is Streptococcus pneumoniae. Nature of the experiment: The minimum inhibitory concentration (MIC) that inhibits all visible growth of the Streptococcus pneumoniae (bacteria). The experiment is classed as functional. In outline: as §1
In experiment [22] the test system is Cryptococcus neoformans. Nature of the experiment: Minimum inhibitory concentration (MIC) that inhibits all visible growth of the Cryptococcus neoformans (fungus) at 64 ug/mL; NI is no inhibition. The experiment is classed as functional, organism-based. The essentials: as §1
In experiment [23] the test system is Candida albicans. Nature of the experiment: The minimum inhibitory concentration (MIC) that inhibits all visible growth of the Candida albicans (fungus). In kind it is functional. In outline:
as §1

Experiment [24] relates to Enterococcus faecalis. Nature of the experiment: the minimum inhibitory concentration (MIC) that inhibits all visible growth of the Enterococcus faecalis (bacteria). The experiment is classed as functional. The essentials:
as §1

For experiment [25], the target named is Tubulin (Bos taurus, UniProt Q6B856+Q862L2+Q862F3). Nature of the experiment: Inhibition of tubulin polymerization reported as IC50. The experiment is classed as functional.
Experiment [26] relates to Staphylococcus aureus. Nature of the experiment: The minimum inhibitory concentration (MIC) that inhibits all visible growth of the Staphylococcus aureus (bacteria). The experiment is classed as functional. In outline: as §1
Experiment [27] deals with Micrococcus luteus. Nature of the experiment: the minimum inhibitory concentration (MIC) that inhibits all visible growth of the Micrococcus luteus (bacteria). The experiment is classed as functional. The essentials:
as §1

Experiment [28] has as its system Cryptococcus neoformans. Nature of the experiment: Minimum inhibitory concentration (MIC) that inhibits all visible growth of the Cryptococcus neoformans (fungus). In kind it is functional. The essentials:
as §1

Experiment [29] concerns Neisseria gonorrhoeae. Nature of the experiment: The minimum inhibitory concentration (MIC) that inhibits all visible growth of the Neisseria gonorrhoeae (bacteria). In kind it is functional. In outline:
as §1

Take `COc1cc(/C=C/c2ccc(O)cc2)cc(OC)c1` [PTEROSTILBENE]: the EC50 in experiment [1] was 4.87 µg/mL (≈ 19 µM). Moreover, the GI50 amounted to 2.7 µg/mL (≈ 10.5 µM) in [2]; 3.4 µg/mL (≈ 13.3 µM) in experiment [3]; 2.3 µg/mL (≈ 8.97 µM) in experiment [4]; 2.7 µg/mL (≈ 10.5 µM) in [5]; 4.3 µg/mL (≈ 16.8 µM) in experiment [6]; 6.5 µg/mL (≈ 25.4 µM) in experiment [7].

For `COc1ccc(C(=O)c2cc(O)cc(OC)c2)cc1`, the MIC in [8] worked out at 64 µg/mL (≈ 248 µM); in experiment [13], 32 µg/mL (≈ 124 µM); in [18] it was 64 µg/mL (≈ 248 µM). In experiment [1], the EC50 was found to be 13.4 µg/mL (≈ 51.9 µM). In addition, the MIC entry in experiment [9], in experiment [10], in experiment [11], in [12], in experiment [14] and in experiment [16] was “inactive” in each case. In addition, the MIC result in [17] and in [19] was “inactive” in each case. Further, the GI50 in experiment [2] stood at 12.6 µg/mL (≈ 48.8 µM); in [3], 16.2 µg/mL (≈ 62.7 µM); in [4], 14.2 µg/mL (≈ 55 µM); in experiment [15], 13.9 µg/mL (≈ 53.8 µM); in experiment [5], 10.3 µg/mL (≈ 39.9 µM); in experiment [7] it was 15 µg/mL (≈ 58.1 µM).

Consider `COc1cc(OC)cc(C(=O)c2ccc(O)cc2)c1`, for which, in experiment [1], the EC50 amounted to 24.8 µg/mL (≈ 96 µM). In addition, the MIC result in [9], in [10], in [11], in experiment [12], in experiment [14] and in experiment [22] was “inactive” throughout. Also, the MIC entry in experiment [16], in experiment [17] and in [19] was “inactive” each time. Further, the concentration for 50% growth inhibition (GI50) in experiment [2] is 4.1 µg/mL (≈ 15.9 µM); in experiment [3] it was 3.6 µg/mL (≈ 13.9 µM); in experiment [4] it was 2.2 µg/mL (≈ 8.52 µM); in experiment [15] it was 3.8 µg/mL (≈ 14.7 µM); in experiment [5], 3 µg/mL (≈ 11.6 µM); in experiment [7] it was 4 µg/mL (≈ 15.5 µM). The MIC in experiment [20] and in experiment [21] was 64 µg/mL (≈ 248 µM) in each case.

As to `COc1cc(/C=C\c2ccc(O)cc2)cc(OC)c1`, in experiment [1], the EC50 was 2.95 µg/mL (≈ 11.5 µM). In addition, the MIC turned out to be 64 µg/mL (≈ 250 µM) in experiment [23]; 16 µg/mL (≈ 62.4 µM) in experiment [21]; 32 µg/mL (≈ 125 µM) in experiment [24]; 32 µg/mL (≈ 125 µM) in experiment [26]; 8 µg/mL (≈ 31.2 µM) in experiment [27]; 16 µg/mL (≈ 62.4 µM) in experiment [28]. For the same compound, in [29], the MIC stood at 8 µg/mL (≈ 31.2 µM). In addition, the concentration for 50% growth inhibition (GI50) in [2] was found to be 2.3 µg/mL (≈ 8.97 µM); in [3], 11.9 µg/mL (≈ 46.4 µM); in [4] it was 3 µg/mL (≈ 11.7 µM); in experiment [15], 2.2 µg/mL (≈ 8.58 µM); in [5], 2.8 µg/mL (≈ 10.9 µM); in experiment [7], 12.6 µg/mL (≈ 49.2 µM). The IC50 in experiment [25] stood at 29 µM.
